From PubChem
In the library only some 2.7% were active in any assay of this set; here they are far more common.
RAM network inh – inhibitors of the yeast RAM network, primary screen, dse1pr::URA3 reporter, 5-FOA selection | S. cerevisiae dse1pr::URA3 reporter, 5-FOA growth OD615, 2 d; analog-sensitive cbk1-as2 kinase mutant strain | inhibition, % at 50 µM | 190,000 tested, 1.8% active | AID 868, 2007;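 active means inhibition above a set limit, 3 SD over mean compound inhibition, cut at about 8.4% in these data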;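 further: inhibition rescues growth on 5-FOA so higher OD means more RAM inhibition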
SDO1 yeast rescue – growth rescue of sdo1-depleted yeast, primary screen, S. cerevisiae, bone marrow failure model. z-score at 10 µM. 140,000 tested, 0.21% active. S. cerevisiae sdo1-depleted JHY4D growth rescue, OD600 30 h; active compounds read high; pdr5 snq2 efflux-pump mutant strain;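 active means z-score above 3 at both the 24 hr and the 30 hr optical density reads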
Yeast growth inh – growth inhibitors of yeast BB579 in restrictive medium, primary screen, yeast lifespan-shortening project, S. cerevisiae | OD615, 48 h | inhibition, % at 10 µM | 140,000 tested, 0.51% active | AID 804, 2007;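 active means inhibition above a set limit, 3 SD over the mean compound inhibition, cut at about 44% in these data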
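controls = amphotericin B 10 µg/mL, positive | assay system = DeaD yeast strain BB579 | schedule = 48 h compound exposure at 30 °C after 4 h preincubation | detection = OD615 turbidity measurement | medium = restrictive CSMM-D medium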
Yeast lifespan up – compounds extending yeast replicative lifespan, primary screen, S. cerevisiae, OD615 | S. cerevisiae growth with nicotinamide; deaD strain in restrictive glucose medium | inhibition of the nicotinamide effect, % at 10 µM | 130,000 tested, 0.68% active;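 active means inhibition above a set limit, placed 3 SD over the median of all compounds, cut at about 26% in these data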
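Assay system: engineered S. cerevisiae DeaD replicative-lifespan strain, galactose-grown log-phase cells; medium: restrictive CSMM-D dextrose medium; also added: nicotinamide, 1.5 mM, co-present with compound; schedule: 48 h compound exposure at 30 °C, humidified; detection: absorbance at 615 nm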
A number is an active result.

COC(=O)c1ccc(CSc2nc3ccccc3c(=O)n2Cc2ccco2)o1 was read as RAM network inh 9.7, SDO1 yeast rescue inactive, Yeast growth inh inactive and Yeast lifespan up inactive.
For OC(CNCCC1C=Nc2ccccc21)Cn1c2ccc(Cl)cc2c2cc(Cl)ccc21 (stereo not drawn) the results were RAM network inh inactive, SDO1 yeast rescue inactive, Yeast growth inh 99.2 and Yeast lifespan up inactive.
For CSc1nsc(SC)c1C(=O)N1CCN(S(=O)(=O)c2ccc(C)cc2)C1C(C)C (stereo not drawn) the results were RAM network inh inactive, SDO1 yeast rescue inactive and Yeast growth inh inactive.
For C=CCn1c(=O)[nH]c2cc(C(=O)N3CCN(c4ccc(C(C)=O)cc4)CC3)ccc2c1=O the results were RAM network inh inactive, SDO1 yeast rescue inactive, Yeast growth inh inactive and Yeast lifespan up 55.
For O=C(COC(=O)c1cccc([N+](=O)[O-])c1)c1ccc(OCc2ccccc2)cc1 the results were RAM network inh inactive, SDO1 yeast rescue inactive, Yeast growth inh inactive and Yeast lifespan up inactive.
Screening NC(=O)C1CCN(C(=O)c2ccc(NC3=NC4CS(=O)(=O)CC4S3)cc2)CC1 (stereo not drawn) returned RAM network inh inactive, SDO1 yeast rescue inactive, Yeast growth inh inactive and Yeast lifespan up inactive.
Screening CCOC(=O)c1cc(NC(=O)c2ccccc2)c(=O)oc1-c1ccccc1 returned RAM network inh 9.5, SDO1 yeast rescue inactive, Yeast growth inh inactive and Yeast lifespan up inactive.
`C/C(=N\NC(N)=S)C1(C)CCCCC1` gave RAM network inh inactive, SDO1 yeast rescue inactive, Yeast growth inh inactive and Yeast lifespan up inactive.
`CCCn1c(=O)c(C(=O)NNS(=O)(=O)c2ccc(C)cc2)c(O)c2ccccc21` gave RAM network inh inactive, SDO1 yeast rescue inactive, Yeast growth inh inactive and Yeast lifespan up inactive.
O=S(=O)(c1ccccc1)c1ncc(C(F)(F)F)cc1Cl was read as RAM network inh 9.8.
For CC(=O)Nc1cccc(NC(=O)CSc2ccc(C(F)(F)F)cc2[N+](=O)[O-])c1 the results were RAM network inh inactive, SDO1 yeast rescue inactive, Yeast growth inh inactive and Yeast lifespan up inactive.
`O=C(OCC(=O)N1CCCc2ccccc21)c1ccc(Br)o1` gave RAM network inh inactive, SDO1 yeast rescue inactive, Yeast growth inh inactive and Yeast lifespan up inactive.
For Nn1cnnc1N/N=C/c1cc(Br)cc(Br)c1O the results were RAM network inh 9.6, SDO1 yeast rescue inactive, Yeast growth inh inactive and Yeast lifespan up inactive.
For N#Cc1ccccc1NC(=O)c1ccc2c(Cl)c3c(nc2c1)CCCC3 the results were RAM network inh inactive, SDO1 yeast rescue inactive, Yeast growth inh 45 and Yeast lifespan up inactive.
O=C(OCCN1C(=O)c2cccc3c(N4CCOCC4)ccc(c23)C1=O)c1cc(Cl)cc(Cl)c1 was read as RAM network inh 8.5, SDO1 yeast rescue inactive, Yeast growth inh inactive and Yeast lifespan up inactive.
`COc1ccc(N(C)C(=S)Nc2ccc3nc(C)c(C)nc3c2)cc1` gave RAM network inh inactive, SDO1 yeast rescue inactive, Yeast growth inh inactive and Yeast lifespan up 43.
Screening Cc1ccc(NC(=O)CSc2nnc(-c3cnccn3)n2Cc2ccco2)cc1 returned RAM network inh inactive, SDO1 yeast rescue inactive, Yeast growth inh inactive and Yeast lifespan up inactive.
`CCOc1cc(C#N)c(NC(=O)c2cccnc2Cl)cc1OCC` gave RAM network inh inactive, SDO1 yeast rescue inactive, Yeast growth inh inactive and Yeast lifespan up inactive.
Screening Cc1ccc(-n2nnc3c(=O)n(CC(=O)N4CCC(C)CC4)cnc32)cc1 returned RAM network inh inactive, SDO1 yeast rescue inactive, Yeast growth inh 43 and Yeast lifespan up inactive.
`Cc1ccc(S(=O)(=O)N2CCCCC2)cc1NC(=O)COC(=O)c1c(F)cccc1F` gave RAM network inh inactive.
CCOC(=O)C1=C(Nc2ccccc2)CC(C)(O)C(C(=O)OCC)C1c1ccc(Br)cc1 (stereo not drawn) was read as RAM network inh inactive, SDO1 yeast rescue inactive, Yeast growth inh inactive and Yeast lifespan up inactive.
For COc1ccc(C(CC(=O)c2ccccc2)S(=O)(=O)c2ccc(C)cc2)cc1 (stereo not drawn) the results were RAM network inh 9.8, SDO1 yeast rescue inactive, Yeast growth inh inactive and Yeast lifespan up inactive.
`CCCCCCCCCC(=O)NNC(=O)c1c(O)c2ccccc2n(CC)c1=O` gave RAM network inh 10.2.
CCOc1cc(CNCCO)cc(Br)c1OCc1ccc(Cl)cc1Cl was read as RAM network inh inactive, SDO1 yeast rescue inactive, Yeast growth inh 96 and Yeast lifespan up inactive.
Screening C=CCn1c(-c2csc(-c3ccc(OC)c(OC)c3)n2)n[nH]c1=S returned RAM network inh inactive.
`Cc1ccc(C(C)C)c(OCc2nnc(SCC(=O)Nc3ncc(C)s3)n2C)c1` gave RAM network inh 8.6, SDO1 yeast rescue inactive, Yeast growth inh inactive and Yeast lifespan up inactive.
For COc1cccc(NC(=O)c2cc(-c3ccncc3)nc3c(C)cc(C)cc23)c1 the results were RAM network inh inactive.
Screening CCCn1c(C)cc(C(=O)COc2ccc(S(=O)(=O)N(CC)CC)cc2[N+](=O)[O-])c1C returned RAM network inh 8.4, SDO1 yeast rescue inactive, Yeast growth inh inactive and Yeast lifespan up inactive.
For O=C(c1ccco1)N(CCC(c1ccccc1)c1ccco1)Cc1ccc(F)cc1 (stereo not drawn) the results were RAM network inh inactive, SDO1 yeast rescue inactive, Yeast growth inh inactive and Yeast lifespan up inactive.
For O=c1c2cc(N3CCOCC3)ccc2[nH]c(=S)n1CCc1ccccc1 the results were RAM network inh inactive.
Screening COc1cccc2cc(-c3nnc(SCC(=O)NCc4ccccc4)n3C)oc12 returned RAM network inh 9.1, SDO1 yeast rescue inactive, Yeast growth inh inactive and Yeast lifespan up inactive.
COC(=O)/C(=C/c1cn(C)c2ccccc12)[N+](=O)[O-] was read as RAM network inh inactive, SDO1 yeast rescue inactive, Yeast growth inh inactive and Yeast lifespan up 74.1.
Screening O=C(O)Cc1nn(Cc2ccc(Cl)cc2)c(=O)c2ccccc12 returned RAM network inh inactive.
O=C(NCC1CCCO1)C(c1cccs1)N(Cc1cccs1)C(=O)c1ccc(-c2ccccc2)[nH]1 (stereo not drawn) was read as RAM network inh 8.4, SDO1 yeast rescue inactive, Yeast growth inh inactive and Yeast lifespan up inactive.
Screening C=CCn1c(CCSCc2ccc(OC)c(C)c2)n[nH]c1=S returned RAM network inh inactive.
`Cn1cc(CNC(=O)c2cc(-c3ccc(Br)cc3)nc3ccccc23)cn1` gave RAM network inh 8.8.
For COc1cccc(N/C(SCc2cccc([N+](=O)[O-])c2)=C(/C#N)C(N)=O)c1 the results were RAM network inh 8.5.
